Laboratory results reported in publication PMC3286832 (Nature Communications, 2011).

Legend:
GLP catalytic SET domain = GLP catalytic SET domain (Homo sapiens, UniProt Q9H9B1); assay: In vitro methylation assay with GLP catalytic SET domain; format: biochemical; details: [methyl-3H]AdoMet, SDS–PAGE and fluorography / autoradiogram
Method in brief: (§1)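 E. coli-expressed hG9a or hGLP SET domain (1.6 μM) was incubated with 13.0 μM substrate (mDnmt3a N-terminal fragments or other GST-tagged proteins) and 2.8 μM [methyl-3H]AdoMet in 20 mM Tris–HCl pH 8.5 at 30 °C for 8 min. Products were resolved by SDS–PAGE and detected by fluorography/autoradiography.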

G9a catalytic SET domain = G9a catalytic SET domain (Homo sapiens, UniProt Q96KQ7); assay: In vitro methylation assay with G9a catalytic SET domain; format: biochemical; details: [methyl-3H]AdoMet, 30 °C, 8 min, pH 8.5, SDS–PAGE and fluorography
G9a catalytic SET domain, sequence (Q96KQ7 1038-1155 limits assumed): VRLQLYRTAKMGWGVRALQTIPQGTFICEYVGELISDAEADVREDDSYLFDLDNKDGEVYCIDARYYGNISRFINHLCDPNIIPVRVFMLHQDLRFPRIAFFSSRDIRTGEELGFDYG
Method in brief: as §1

MPP8 chromodomain = biological target: T1, MPP8 chromodomain (Homo sapiens, UniProt Q99549); assay: Co-crystal structure MPP8 chromodomain–hDNMT3AK47me2 peptide; format: binding
T1 sequence (Q99549 59-118 limits assumed): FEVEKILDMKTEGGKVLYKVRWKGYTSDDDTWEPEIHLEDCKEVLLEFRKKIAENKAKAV

[1] = tested on: DNA methylation, H3K9 methylation, H3K4 methylation; details: ref [4]; cited from earlier work

GLP catalytic SET domain, sequence (Q9H9B1 1126-1243 limits assumed): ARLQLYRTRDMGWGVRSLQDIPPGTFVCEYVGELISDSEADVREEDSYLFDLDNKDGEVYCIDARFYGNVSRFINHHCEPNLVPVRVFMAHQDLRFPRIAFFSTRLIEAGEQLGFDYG

Molecule	methylation by GLP (GLP catalytic SET domain)	other results
Dnmt3a-N: N-terminal fragment of mouse Dnmt3a (residues 1–274)	methylate the N-terminal fragment of Dnmt3a	methylation by G9a (G9a catalytic SET domain): methylate the N-terminal fragment of Dnmt3a
YEPSTTARKVGRPGR [hDNMT3AK47me2]		pairwise root-mean-square-deviation to MPP8-H3K9me3 structure (MPP8 chromodomain; 54 pairs of main-chain atoms, vs PDB 3QO2): ~ 0.6 Å; binding mode in MPP8 chromodomain (MPP8 chromodomain; crystal structure (3SVM)): bound in an extended conformation in an acidic cleft of the chromodomain
hDNMT3A residues 1–223: GST-tagged hDNMT3A N-terminal fragment	are methylated	
Nc1ncn([C@H]2C[C@H](O)[C@@H](CO)O2)c(=O)n1 [5-aza-2′-deoxycytidine]		effect on DNA, H3K9 and H3K4 methylation [1]: leads to depletion of DNA methylation and of H3K9 methylation, and a corresponding increase in H3K4 methylation

Continued, in another order:

methylation by GLP (GLP catalytic SET domain)	Molecule	other results
eliminates methylation	hDNMT3A K47R (residues 1–223): K47R substitution in hDNMT3A N-terminal domain	
are methylated	hDNMT3A residues 1–94: GST-tagged hDNMT3A N-terminal fragment	
